In ChEMBL document CHEMBL1142695, “Discovery of functionally selective 7,8,9,10-tetrahydro-7,10-ethano-1,2,4-triazolo[3,4-a]phthalazines as GABA A receptor agonists at the alpha3 subunit” (J Med Chem, 2005):

Legend:
Format in all cases: cell-based
[1] = molecular target: T1, GABA-A receptor; alpha-2/beta-3/gamma-2 (Homo sapiens, UniProt P18507+P28472+P47869); assay: Inhibition of [3H]Ro-151788 binding to recombinant human gamma-aminobutyric acid A receptor alpha-2-beta-3-gamma-2 subtype expressed in L (tk-) cells
T1 sequence (P18507 whole entry): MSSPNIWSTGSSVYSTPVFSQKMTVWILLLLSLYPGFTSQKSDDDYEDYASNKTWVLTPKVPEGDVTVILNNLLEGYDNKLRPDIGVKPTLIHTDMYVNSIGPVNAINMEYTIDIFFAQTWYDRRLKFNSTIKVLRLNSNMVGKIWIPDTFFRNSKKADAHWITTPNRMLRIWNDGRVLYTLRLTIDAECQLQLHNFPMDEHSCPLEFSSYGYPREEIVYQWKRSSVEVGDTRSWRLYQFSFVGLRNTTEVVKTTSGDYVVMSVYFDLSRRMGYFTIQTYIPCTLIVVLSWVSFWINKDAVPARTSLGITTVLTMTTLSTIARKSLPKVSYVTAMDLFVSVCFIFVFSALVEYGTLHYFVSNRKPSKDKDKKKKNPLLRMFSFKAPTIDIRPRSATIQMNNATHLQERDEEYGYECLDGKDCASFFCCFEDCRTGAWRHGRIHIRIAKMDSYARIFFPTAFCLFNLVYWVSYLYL
T1 sequence (P28472 whole entry): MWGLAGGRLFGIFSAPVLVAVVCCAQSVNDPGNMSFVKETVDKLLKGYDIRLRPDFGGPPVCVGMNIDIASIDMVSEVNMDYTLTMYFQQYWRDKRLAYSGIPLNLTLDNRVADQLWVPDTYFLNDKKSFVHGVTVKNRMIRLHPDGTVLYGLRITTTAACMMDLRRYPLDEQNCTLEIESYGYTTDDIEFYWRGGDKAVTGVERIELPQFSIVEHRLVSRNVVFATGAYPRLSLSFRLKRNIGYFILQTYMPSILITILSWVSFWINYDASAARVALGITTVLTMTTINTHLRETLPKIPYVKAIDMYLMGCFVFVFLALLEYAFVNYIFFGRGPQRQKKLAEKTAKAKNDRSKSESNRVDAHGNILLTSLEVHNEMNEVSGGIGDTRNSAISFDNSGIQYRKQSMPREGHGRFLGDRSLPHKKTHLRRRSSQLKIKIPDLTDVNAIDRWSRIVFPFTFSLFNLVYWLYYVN
T1 sequence (P47869 whole entry): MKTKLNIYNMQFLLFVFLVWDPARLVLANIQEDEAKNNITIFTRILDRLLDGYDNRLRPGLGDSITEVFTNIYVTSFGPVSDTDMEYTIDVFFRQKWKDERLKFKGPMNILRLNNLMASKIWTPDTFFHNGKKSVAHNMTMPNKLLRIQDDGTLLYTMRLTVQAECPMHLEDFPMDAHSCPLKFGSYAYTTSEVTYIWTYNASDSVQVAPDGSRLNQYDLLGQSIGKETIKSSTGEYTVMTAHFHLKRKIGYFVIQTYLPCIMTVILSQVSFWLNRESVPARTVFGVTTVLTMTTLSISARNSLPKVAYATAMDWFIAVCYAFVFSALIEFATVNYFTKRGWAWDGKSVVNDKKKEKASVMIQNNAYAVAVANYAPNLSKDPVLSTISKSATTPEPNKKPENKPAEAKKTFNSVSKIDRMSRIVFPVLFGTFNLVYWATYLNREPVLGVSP

[2] = molecular target: T2, GABA-A receptor; alpha-1/beta-3/gamma-2 (Homo sapiens, UniProt P14867+P18507+P28472); assay: Inhibition of [3H]Ro-151788 binding to recombinant human gamma-aminobutyric-acid A receptor alpha-1-beta-3-gamma-2 subtype expressed in L (tk-) cells
T2 sequence (P14867 whole entry): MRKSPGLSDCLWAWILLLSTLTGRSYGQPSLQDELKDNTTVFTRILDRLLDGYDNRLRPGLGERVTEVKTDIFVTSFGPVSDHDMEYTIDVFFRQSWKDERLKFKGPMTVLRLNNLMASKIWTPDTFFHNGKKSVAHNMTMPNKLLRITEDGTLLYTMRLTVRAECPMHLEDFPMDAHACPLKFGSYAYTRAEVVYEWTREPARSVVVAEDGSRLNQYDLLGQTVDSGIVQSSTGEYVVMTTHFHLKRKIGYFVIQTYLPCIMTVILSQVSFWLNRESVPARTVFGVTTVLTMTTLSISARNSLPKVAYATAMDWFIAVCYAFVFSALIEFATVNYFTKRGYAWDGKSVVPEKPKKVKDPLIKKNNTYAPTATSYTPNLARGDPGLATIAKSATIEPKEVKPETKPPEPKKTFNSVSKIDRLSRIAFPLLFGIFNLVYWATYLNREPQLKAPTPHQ
T2 sequence (P18507 whole entry): T1 sequence (P18507 whole entry)
T2 sequence (P28472 whole entry): T1 sequence (P28472 whole entry)

[3] = molecular target: T3, GABA-A receptor; alpha-3/beta-3/gamma-2 (Homo sapiens, UniProt P18507+P28472+P34903); assay: Inhibition of [3H]Ro-151788 binding to recombinant human gamma-aminobutyric-acid A receptor alpha-3-beta-3-gamma-2 subtype expressed in L (tk-) cells
T3 sequence (P18507 whole entry): T1 sequence (P18507 whole entry)
T3 sequence (P28472 whole entry): T1 sequence (P28472 whole entry)
T3 sequence (P34903 whole entry): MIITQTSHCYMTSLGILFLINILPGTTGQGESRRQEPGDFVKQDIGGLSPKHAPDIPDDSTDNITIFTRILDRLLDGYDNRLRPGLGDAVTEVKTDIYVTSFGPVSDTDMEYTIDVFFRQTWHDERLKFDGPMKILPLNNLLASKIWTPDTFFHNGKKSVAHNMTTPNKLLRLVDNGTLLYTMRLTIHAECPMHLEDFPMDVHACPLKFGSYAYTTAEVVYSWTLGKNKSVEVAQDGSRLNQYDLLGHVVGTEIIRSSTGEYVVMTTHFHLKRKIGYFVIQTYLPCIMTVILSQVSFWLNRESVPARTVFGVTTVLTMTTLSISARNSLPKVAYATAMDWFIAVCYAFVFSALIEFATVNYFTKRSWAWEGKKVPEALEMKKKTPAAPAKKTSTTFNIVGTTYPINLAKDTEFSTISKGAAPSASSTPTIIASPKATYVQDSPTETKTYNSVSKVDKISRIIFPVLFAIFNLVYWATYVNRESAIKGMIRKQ

[4] = molecular target: T4, GABA-A receptor; alpha-5/beta-3/gamma-2 (Homo sapiens, UniProt P18507+P28472+P31644); assay: Inhibition of [3H]Ro-151788 binding to recombinant human gamma-aminobutyric-acid A receptor alpha-5-beta-3-gamma-2 subtype expressed in L (tk-) cells
T4 sequence (P18507 whole entry): T1 sequence (P18507 whole entry)
T4 sequence (P28472 whole entry): T1 sequence (P28472 whole entry)
T4 sequence (P31644 whole entry): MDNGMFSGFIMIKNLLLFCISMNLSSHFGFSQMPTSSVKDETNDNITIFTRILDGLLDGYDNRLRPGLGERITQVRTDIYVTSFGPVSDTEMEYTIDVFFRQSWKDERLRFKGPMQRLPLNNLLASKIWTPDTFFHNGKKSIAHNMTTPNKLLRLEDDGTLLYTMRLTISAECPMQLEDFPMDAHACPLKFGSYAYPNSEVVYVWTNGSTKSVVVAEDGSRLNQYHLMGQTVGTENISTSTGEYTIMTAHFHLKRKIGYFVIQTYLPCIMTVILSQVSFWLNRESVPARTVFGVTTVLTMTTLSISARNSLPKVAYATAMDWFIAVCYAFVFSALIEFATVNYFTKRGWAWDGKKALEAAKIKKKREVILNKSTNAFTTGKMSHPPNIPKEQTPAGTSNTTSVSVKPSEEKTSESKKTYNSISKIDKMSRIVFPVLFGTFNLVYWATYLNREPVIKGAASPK

[5] = molecular target: GABA-A receptor; alpha-1/beta-3/gamma-2 (Homo sapiens) (UniProt P14867+P18507+P28472); assay: Efficacy was measured as modulation of the current in response to GABA at hGABA alpha-1-beta-3-gamma-2 receptor expressed in Xenopus oocytes; conditions: Oocyte
Summary of the method: (§1)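 Two-electrode voltage clamp on Xenopus oocytes expressing each receptor combination. […] Value is percent increase or decrease of the EC20 GABA current.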

[6] = molecular target: GABA-A receptor; alpha-3/beta-3/gamma-2 (Homo sapiens) (UniProt P18507+P28472+P34903); assay: Efficacy was measured as modulation of the current in response to GABA at hGABA alpha-3-beta-3-gamma-2 receptor expressed in Xenopus oocytes; conditions: Oocyte; summary of the method: as §1
[7] = molecular target: GABA-A receptor; alpha-5/beta-3/gamma-2 (Homo sapiens) (UniProt P18507+P28472+P31644); assay: Efficacy was measured as modulation of the current in response to GABA at hGABA alpha-5-beta-3-gamma-2 receptor expressed in Xenopus oocytes; conditions: Oocyte; summary of the method: as §1
[8] = molecular target: GABA-A receptor; alpha-2/beta-3/gamma-2 (Homo sapiens) (UniProt P18507+P28472+P47869); assay: Efficacy was measured as modulation of the current in response to GABA at hGABA alpha-2-beta-3-gamma-2 receptor expressed in Xenopus oocytes; conditions: Oocyte; summary of the method: as §1

| Structure (SMILES) | Ki [1] [nM] | Ki [2] [nM] | Ki [3] [nM] | Ki [4] [nM] | Efficacy [5] [%] | Efficacy [6] [%] | Efficacy [7] [%] | Efficacy [8] [%] |
| --- | --- | --- | --- | --- | --- | --- | --- | --- |
| c1ccc(-c2nnc3c4c(c(OCc5ncccc5OCC5CC5)nn23)C2CCC4CC2)cc1 | 5.6 | 6.9 | 2.3 | 0.75 | 175 | 139 | 50 | – |
| c1ccc(-c2nnc3c4c(c(OCc5ccccn5)nn23)C2CCC4CC2)cc1 | 26 | 71 | 13 | 1.2 | – | – | 18 | – |
| Cc1ccc(-c2nnc3c4c(c(OCc5ccccn5)nn23)C2CCC4CC2)cc1 | 120 | 310 | 32 | 4.7 | 9 | 40 | 6 | 14 |
| N#Cc1cccc(COc2nn3c(-c4ccccc4)nnc3c3c2C2CCC3CC2)c1 | 180 | > 1000 | 66 | 7.8 | 23 | 38 | 23 | – |
| Cn1cnc(COc2nn3c(-c4ccccc4)nnc3c3c2C2CCC3CC2)n1 | 16 | 31 | 8 | 2.1 | 26 | 88 | 26 | 16 |
| c1ccc(COc2nn3c(-c4cccnc4)nnc3c3c2C2CCC3CC2)nc1 | 54 | 260 | 38 | 2.7 | 36 | 9 | 31 | – |
| Cc1cccnc1COc1nn2c(-c3ccccc3)nnc2c2c1C1CCC2CC1 | 2 | 9.8 | 2.1 | 0.46 | 17 | 7 | – | – |
| CN(C)Cc1cccc(COc2nn3c(-c4ccccc4)nnc3c3c2C2CCC3CC2)c1 | 64 | 190 | 24 | 4.5 | – | -16 | -25 | – |
| Cc1ccnc(COc2nn3c(-c4ccccc4)nnc3c3c2C2CCC3CC2)c1 | 19 | 93 | 18 | 2 | 41 | 33 | – | – |
| c1ccc(-c2nnc3c4c(c(OCc5cccnn5)nn23)C2CCC4CC2)cc1 | 14 | 33 | 8.5 | 0.88 | 64 | 57 | 39 | 35 |
| Cc1cnc(COc2nn3c(-c4ccccc4)nnc3c3c2C2CCC3CC2)c(C)c1 | 3.4 | 3.4 | 0.71 | 0.2 | 34 | -2 | – | – |
| Cc1cc(C)n(COc2nn3c(-c4ccccc4)nnc3c3c2C2CCC3CC2)n1 | 7.5 | 23 | 2.3 | 0.26 | 31 | 7 | 1 | – |
| Cc1ccc(COc2nn3c(-c4ccccc4)nnc3c3c2C2CCC3CC2)nc1 | 17 | 56 | 15 | 1.2 | 100 | 74 | – | – |
| c1ccc(COc2cccnc2COc2nn3c(-c4ccccc4)nnc3c3c2C2CCC3CC2)cc1 | 100 | 160 | 20 | 7 | 178 | 132 | – | – |
| c1ccc(-c2nnc3c4c(c(OCc5cccnc5)nn23)C2CCC4CC2)cc1 | 68 | 150 | 25 | 6.5 | 51 | 20 | – | – |
| c1ccc(-c2nnc3c4c(c(OCc5cscn5)nn23)C2CCC4CC2)cc1 | 21 | 68 | 10 | 1.2 | 33 | 33 | – | – |
| CN1C(=O)CN=C(c2ccccc2)c2cc(Cl)ccc21 | – | – | – | – | 103 | 118 | 106 | 138 |
